What follows are compounds tested against Sodium-dependent serotonin transporter (Rattus norvegicus, UniProt P31652) (assay: Displacement of [3H]5-HT from rat cerebral cortex SERT after 10 mins).
Sodium-dependent serotonin transporter, sequence (P31652 whole entry): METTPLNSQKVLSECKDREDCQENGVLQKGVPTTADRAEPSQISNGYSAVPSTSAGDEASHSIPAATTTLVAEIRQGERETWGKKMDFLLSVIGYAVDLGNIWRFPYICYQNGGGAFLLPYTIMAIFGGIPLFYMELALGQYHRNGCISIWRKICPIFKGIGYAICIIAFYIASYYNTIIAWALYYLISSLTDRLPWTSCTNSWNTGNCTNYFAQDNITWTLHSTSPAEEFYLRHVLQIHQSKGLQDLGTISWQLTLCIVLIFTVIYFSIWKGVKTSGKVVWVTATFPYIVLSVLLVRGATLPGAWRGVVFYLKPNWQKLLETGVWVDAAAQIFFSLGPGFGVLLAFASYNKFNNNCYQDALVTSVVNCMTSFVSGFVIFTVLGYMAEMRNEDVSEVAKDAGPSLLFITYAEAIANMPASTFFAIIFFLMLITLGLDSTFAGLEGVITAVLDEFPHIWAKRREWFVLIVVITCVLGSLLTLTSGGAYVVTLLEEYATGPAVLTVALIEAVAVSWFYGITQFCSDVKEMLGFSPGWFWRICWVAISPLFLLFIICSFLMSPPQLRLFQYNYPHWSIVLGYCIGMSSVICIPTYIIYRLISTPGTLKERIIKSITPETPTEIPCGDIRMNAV
Type: tissue-based
Summary of the method: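 Rat cerebral cortex tissue. Inhibition of [3H]5-HT (27.9 Ci/mmol) uptake, accumulation measured over 10 min. Drug stocks included an added 0.01% (w/v) BSA. Five or more triplicate concentrations bracketing the IC50, converted to Ki by Cheng-Prusoff. Mean ± SEM from three to eight independent experiments.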
Work on `Oc1ccc(CN[C@H]2CC[C@@H](Cc3ccccc3)OC2)cc1` yielded a Ki of 2500 nM.
`Oc1ccc(CN[C@@H]2CO[C@H](C(c3ccccc3)c3ccccc3)C2)cc1` showed a Ki of 1150 nM.
For `Oc1ccc(CCN[C@@H]2CO[C@H](C(c3ccccc3)c3ccccc3)C2)cc1`, the Ki was 150 nM.
`COc1ccc(CCN[C@@H]2CO[C@H](C(c3ccccc3)c3ccccc3)C2)cc1` gave a Ki of 358 nM.
Compound `Fc1ccc(CCN[C@@H]2CO[C@H](C(c3ccccc3)c3ccccc3)C2)cc1` has a Ki of 1350 nM.
Compound `c1ccc(CCN[C@@H]2CO[C@H](C(c3ccccc3)c3ccccc3)C2)cc1` has a Ki of 2050 nM.
`Oc1ccc(CN[C@H]2CO[C@H](C(c3ccccc3)c3ccccc3)C2)cc1` showed a Ki of 408 nM.
For `c1ccc(CCN[C@H]2CO[C@H](C(c3ccccc3)c3ccccc3)C2)cc1`, the Ki was 844 nM.
For `Oc1ccc(CN[C@@H]2CO[C@H](C(c3ccc(F)cc3)c3ccc(F)cc3)C[C@H]2O)cc1`, the Ki was 58.4 nM.
With `Fc1ccc(C(c2ccc(F)cc2)[C@@H]2CC[C@H](NCc3ccc4c(c3)CCO4)CO2)cc1` the Ki was 3 nM.
`Nc1ccc(CN[C@H]2CC[C@@H](C(c3ccc(F)cc3)c3ccc(F)cc3)OC2)cc1` showed a Ki of 69.1 nM.
`Oc1ccc(CN[C@H]2CC[C@@H](CC(c3ccccc3)c3ccccc3)OC2)cc1` was tested, and the Ki was 346 nM.
`Oc1ccc(CN[C@H]2CC[C@@H](CCC(c3ccccc3)c3ccccc3)OC2)cc1` gave a Ki of 473 nM.

What follows are compounds tested against Transporter (Rattus norvegicus, UniProt Q63380) (assay: Displacement of [3H]-dopamine from rat cerebral cortex NET after 7 mins).
Transporter, sequence (Q63380 whole entry): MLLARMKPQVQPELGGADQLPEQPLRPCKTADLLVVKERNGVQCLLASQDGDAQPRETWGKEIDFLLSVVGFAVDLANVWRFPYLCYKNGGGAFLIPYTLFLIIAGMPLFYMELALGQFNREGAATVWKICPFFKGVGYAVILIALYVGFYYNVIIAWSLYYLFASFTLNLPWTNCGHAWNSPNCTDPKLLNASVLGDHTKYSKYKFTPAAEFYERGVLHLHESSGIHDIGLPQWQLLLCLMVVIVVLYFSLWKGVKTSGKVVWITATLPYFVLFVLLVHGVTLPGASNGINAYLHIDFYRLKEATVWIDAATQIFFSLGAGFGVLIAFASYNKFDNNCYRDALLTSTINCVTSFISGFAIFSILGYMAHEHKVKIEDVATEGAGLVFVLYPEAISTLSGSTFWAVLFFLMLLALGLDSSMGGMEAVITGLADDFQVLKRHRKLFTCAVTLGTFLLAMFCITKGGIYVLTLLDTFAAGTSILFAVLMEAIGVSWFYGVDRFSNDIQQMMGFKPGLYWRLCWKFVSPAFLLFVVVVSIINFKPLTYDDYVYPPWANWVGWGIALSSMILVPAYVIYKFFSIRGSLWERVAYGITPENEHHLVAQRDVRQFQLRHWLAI
Type: tissue-based
For `Nc1ccc(CN[C@H]2CC[C@@H](C(c3ccccc3)c3ccccc3)OC2)cc1`, the Ki was 12.6 nM.
Work on `Oc1ccc(CN[C@H]2CC[C@@H](Cc3ccccc3)OC2)cc1` yielded a Ki of 240 nM.
In the case of `Oc1ccc(CN[C@@H]2CO[C@H](C(c3ccccc3)c3ccccc3)C2)cc1`, the Ki is reported as 1510 nM.
Work on `Oc1ccc(CCN[C@@H]2CO[C@H](C(c3ccccc3)c3ccccc3)C2)cc1` yielded a Ki of 165 nM.
In the case of `COc1ccc(CCN[C@@H]2CO[C@H](C(c3ccccc3)c3ccccc3)C2)cc1`, the Ki is reported as 198 nM.
With `Fc1ccc(CCN[C@@H]2CO[C@H](C(c3ccccc3)c3ccccc3)C2)cc1` the Ki was 196 nM.
Work on `c1ccc(CCN[C@@H]2CO[C@H](C(c3ccccc3)c3ccccc3)C2)cc1` yielded a Ki of 427 nM.
Work on `Oc1ccc(CN[C@H]2CO[C@H](C(c3ccccc3)c3ccccc3)C2)cc1` yielded a Ki of 975 nM.
`c1ccc(CCN[C@H]2CO[C@H](C(c3ccccc3)c3ccccc3)C2)cc1` gave a Ki of 739 nM.
`Oc1ccc(CN[C@@H]2CO[C@H](C(c3ccc(F)cc3)c3ccc(F)cc3)C[C@H]2O)cc1` was tested, and the Ki was 4.2 nM.
In the case of `Fc1ccc(C(c2ccc(F)cc2)[C@@H]2CC[C@H](NCc3ccc4c(c3)CCO4)CO2)cc1`, the Ki is reported as 6.1 nM.
Compound `Nc1ccc(CN[C@H]2CC[C@@H](C(c3ccc(F)cc3)c3ccc(F)cc3)OC2)cc1` has a Ki of 8.4 nM.
In the case of `Oc1ccc(CN[C@H]2CC[C@@H](CC(c3ccccc3)c3ccccc3)OC2)cc1`, the Ki is reported as 181 nM.
Compound `Oc1ccc(CN[C@H]2CC[C@@H](CCC(c3ccccc3)c3ccccc3)OC2)cc1` has a Ki of 37.7 nM.

Each compound was assayed against Sodium-dependent dopamine transporter (Rattus norvegicus, UniProt P23977) (assay: Displacement of [3H]-dopamine from rat striatum DAT after 5 mins).
Sodium-dependent dopamine transporter, sequence (P23977 whole entry): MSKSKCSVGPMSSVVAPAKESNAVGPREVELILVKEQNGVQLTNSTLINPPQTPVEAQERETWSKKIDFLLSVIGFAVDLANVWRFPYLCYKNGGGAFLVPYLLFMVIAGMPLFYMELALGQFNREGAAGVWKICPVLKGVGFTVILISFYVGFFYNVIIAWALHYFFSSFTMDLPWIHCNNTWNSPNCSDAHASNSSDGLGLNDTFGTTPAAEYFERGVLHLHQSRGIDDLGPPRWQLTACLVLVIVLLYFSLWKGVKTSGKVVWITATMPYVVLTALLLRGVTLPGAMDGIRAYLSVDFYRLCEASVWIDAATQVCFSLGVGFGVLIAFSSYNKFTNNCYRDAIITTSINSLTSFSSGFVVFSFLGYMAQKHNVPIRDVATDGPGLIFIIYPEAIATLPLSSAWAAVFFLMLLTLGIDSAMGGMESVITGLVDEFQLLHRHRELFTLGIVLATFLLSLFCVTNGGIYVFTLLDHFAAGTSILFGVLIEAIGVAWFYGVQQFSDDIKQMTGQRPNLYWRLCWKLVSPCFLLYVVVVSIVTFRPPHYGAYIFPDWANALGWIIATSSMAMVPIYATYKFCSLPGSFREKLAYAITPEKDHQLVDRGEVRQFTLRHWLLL
Summary of the method: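 Uptake inhibition in rat striatal tissue: [3H]dopamine (45.0 Ci/mmol) accumulation measured over 5 min. Drug stocks contained an extra 0.01% (w/v) BSA. At least five concentrations, each in triplicate, spaced evenly around the IC50. IC50 converted to Ki via Cheng-Prusoff. Average ± SEM of three to eight independent experiments.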
`Oc1ccc(CN[C@@H]2CO[C@H](C(c3ccccc3)c3ccccc3)C2)cc1` gave a Ki of 943 nM.
`Oc1ccc(CCN[C@@H]2CO[C@H](C(c3ccccc3)c3ccccc3)C2)cc1` gave a Ki of 260 nM.
With `COc1ccc(CCN[C@@H]2CO[C@H](C(c3ccccc3)c3ccccc3)C2)cc1` the Ki was 266 nM.
In the case of `Fc1ccc(CCN[C@@H]2CO[C@H](C(c3ccccc3)c3ccccc3)C2)cc1`, the Ki is reported as 586 nM.
Compound `c1ccc(CCN[C@@H]2CO[C@H](C(c3ccccc3)c3ccccc3)C2)cc1` has a Ki of 642 nM.
`Oc1ccc(CN[C@H]2CO[C@H](C(c3ccccc3)c3ccccc3)C2)cc1` was tested, and the Ki was 3690 nM.
With `c1ccc(CCN[C@H]2CO[C@H](C(c3ccccc3)c3ccccc3)C2)cc1` the Ki was 454 nM.
With `Oc1ccc(CN[C@@H]2CO[C@H](C(c3ccc(F)cc3)c3ccc(F)cc3)C[C@H]2O)cc1` the Ki was 38.4 nM.
In the case of `Fc1ccc(C(c2ccc(F)cc2)[C@@H]2CC[C@H](NCc3ccc4c(c3)CCO4)CO2)cc1`, the Ki is reported as 11.2 nM.
Work on `Nc1ccc(CN[C@H]2CC[C@@H](C(c3ccc(F)cc3)c3ccc(F)cc3)OC2)cc1` yielded a Ki of 32.5 nM.
Work on `Oc1ccc(CN[C@H]2CC[C@@H](CC(c3ccccc3)c3ccccc3)OC2)cc1` yielded a Ki of 245 nM.
`Oc1ccc(CN[C@H]2CC[C@@H](CCC(c3ccccc3)c3ccccc3)OC2)cc1` showed a Ki of 45.7 nM.
